Assay [1] has as its system Mus musculus. Nature of the assay: Anti-inflammatory activity in TPA-induced mouse ear edema model assessed as inhibition of ear edema at 1 umol/ear. It counts as functional. In outline: (§1)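 In vivo 12-O-tetradecanoylphorbol 13-acetate (TPA)-induced ear edema in mice. Animals were handled under Mexican Official Norm MON-062-Z00-1999.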
Assay [2] has as its system Mus musculus. Nature of the assay: Anti-inflammatory activity in TPA-induced mouse ear edema model assessed as inhibition of ear edema. The assay is classed as functional, organism-based. In outline: as §1

Active and inactive are the calls of the source. No cut-off for these calls is given here.

Turning to `CC1=C[C@](O)(C(C)C)C(=O)c2cc(C)c(O)cc21`, the inhibition entry in the assay with Mus musculus [1] was “Active”. Also, the IC50 in the assay on Mus musculus [2] is more than 1 µmol.

On to `CC(C)[C@H]1CC[C@@](C)(O)c2ccc(C(=O)O)cc21`, for which, in the assay on Mus musculus [1], the inhibition entry is “Active”. The IC50 in the assay with Mus musculus [2] is more than 1 µmol.

On to `Cc1ccc2c(c1)C(=O)C(C(C)C)=C[C@@]2(C)O`, for which the inhibition result in the assay on Mus musculus [1] was “Active”. Besides, in the assay on Mus musculus [2], the IC50 is more than 1 µmol.

Turning to `CC1=C2CCC(C(=O)O)=C[C@@H]2[C@@H](C(C)C)CC1`, the “inhibition (INH)” value with Mus musculus [1] is given as 21.51%. For the same molecule, the IC50 in the assay on Mus musculus [2] was more than 1 µmol.

As to `CC1=CC[C@H](C(C)C)c2cc(C(=O)O)ccc21`, the “inhibition (INH)” value with Mus musculus [1] is 12.93%. Besides, in the assay with Mus musculus [2], the IC50 was more than 1 µmol.

`CC1=CC[C@H](C(C)C)[C@H]2C=C(C(=O)O)CC=C12`: the inhibition entry in the assay on Mus musculus [1] was “inactive”. Besides, the IC50 with Mus musculus [2] was more than 1 µmol.

In the case of `Cc1cc2c(C(C)C)ccc(C=O)c2cc1O`, the “inhibition (INH)” value in the assay on Mus musculus [1] is 43.14%. The IC50 in the assay on Mus musculus [2] is more than 228 µg.

With `COc1c(C(C)C)cc(C)c2ccc(C)cc12`, in the assay on Mus musculus [1], the “inhibition (INH)” value turned out to be 15.32%. Also, the IC50 in the assay with Mus musculus [2] is more than 1 µmol.

The record behind these values is ChEMBL document CHEMBL3739295, “Cadinane-Type Sesquiterpenoids from Heterotheca inuloides: Absolute Configuration and Anti-inflammatory Activity” (J Nat Prod, 2015).
